Experimental data collected from several papers.
Target: Serine/threonine-protein kinase Nek4 (NEK4, Homo sapiens, UniProt P51957)

COc1cnc(Nc2cccc(S(N)(=O)=O)c2)nc1N1CCN(c2ccccc2)CC1 — remaining binding (binding; competition with immobilised ligand; 1 µM): 95%
O=C(c1ccc(Nc2ncc(Cl)c(-c3cc4ccccc4s3)n2)cc1)N1CCC(N2CCCC2)CC1 — remaining binding (binding; competition with immobilised ligand; 1 µM): 48%
FC(F)(F)Oc1cccc(-c2cnc3ccc(-c4ccncc4)nn23)c1 — remaining binding (cell-free assay; competition with immobilised ligand; 5 µM): 94%
O=C(Nc1cccnn1)N1CC(C/C=C/c2cncc(Oc3ccc(C(F)(F)F)cn3)n2)C1 — remaining binding (cell-free assay; competition with immobilised ligand; 1 µM): 95%
N[C@@H]1CCN(c2nccc(-c3cnn4ncccc34)n2)C1 — remaining binding (binding; 1 µM): 100%
O=C(c1ccc(Nc2nccc(-c3cc4ccccc4s3)n2)cc1)N1CCC(N2CCCC2)CC1 — remaining binding (binding; competition with immobilised ligand; 1 µM): 100%
CC1CCCN1c1nccc(-c2cnn3ncccc23)n1 (centres unmarked) — remaining binding (binding; 1 µM): 100%
O=C(NCCCN1CCOCC1)c1ccc(Nc2nccc(-c3cc4ccccc4s3)n2)cc1 — remaining binding (binding; competition with immobilised ligand; 1 µM): 100%
CN(C)c1nccc(-c2cnn3ncccc23)n1 — remaining binding (binding; 1 µM): 98%
CC(=O)C1=C(C)N(c2cccc(C(F)(F)F)c2)C(=O)N[C@@H]1c1ccc(C#N)nc1 — remaining binding (cell-free assay; competition with immobilised ligand; 1 µM): 93.9%
C[C@@H]1CCN(c2nccc(-c3cnn4ncccc34)n2)C1 — remaining binding (binding; 1 µM): 83%
C[C@H](c1cccc(C#N)c1)n1cc(Cl)cc(C(N)=O)c1=N — remaining binding (cell-free assay; competition with immobilised ligand; 1 µM): 100%
O=C(Nc1c[nH]nc1C(=O)NC1CCNCC1)c1cc(F)cc(F)c1 — remaining binding (binding; competition with immobilised ligand; 1 µM): 91%
CCCCN(CCCC)C(=O)CN1C[C@@H](c2cc(OC)c3c(c2)OCO3)[C@H](C(=O)O)[C@H]1CC(C)(C)CCC — remaining binding (cell-free assay; competition with immobilised ligand; 1 µM): 93.9%
CN(CCCC(F)(F)F)c1nccc(-c2cnn3ncccc23)n1 — remaining binding (binding; 1 µM): 92%
C=CC(=O)N1CCC(C(=O)NCC(=O)N2CCN(c3nc(-c4cnc(N)nc4C(F)F)nc(N4CCOCC4)n3)CC2)CC1 — remaining binding (binding; competition with immobilised ligand; 1 µM): 81%
Cc1c[nH]c2nccc(Oc3c(F)cc(Nc4cc(Cl)nc(N)n4)cc3F)c12 — remaining binding (cell-free assay; competition with immobilised ligand; 0.1 µM): 90%
COc1ncc2cc3ccccc3nc2c1C#N — remaining binding (cell-free assay; competition with immobilised ligand; 5 µM): 93%
FC(F)(F)c1ccc2c(c1)nc(-c1cccnc1)n2C1CC1 — remaining binding (cell-free assay; competition with immobilised ligand; 1 µM): 100%
CNC(=O)[C@@H]1CC[C@@H](n2c(-c3ccc4cnccc4c3)nc3ccc(C(=O)NCc4cccc(C(N)=O)c4)cc32)C1 — remaining binding (binding; competition with immobilised ligand; 1 µM): 100%
